# Results reported in article PMC6219460 (SLAS discovery : advancing life sciences R & D, 2017).
# Where two headings read alike, the source gives them in different places.
# Assays:
# [1] = target: T1, human CB2 receptor (Homo sapiens, UniProt P34972); experiment: [35S]GTPγS binding assay, HEK293 membranes expressing CB2; type: biochemical; conditions: 10 μM GDP
# Summary of the method: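 HEK293 membranes expressing recombinant human CB2 (8 µg/well) were incubated with 0.1 nM [35S]GTPγS, 10 µM GDP, 0.1% (w/v) BSA and test compound (typically 1 nM–10 µM) in 50 mM Tris-HCl pH 7.4, 3 mM MgCl2, 0.2 mM EGTA, 100 mM NaCl. Nonspecific binding was set with 10 µM unlabeled GTPγS. Reactions were stopped by filtration. Duplicates, three experiments.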
# [2] = target: human CB1 receptor (Homo sapiens, UniProt P21554); type: binding; conditions: for inhibition of [3H]CP 55,940 binding to CB1 receptors (in words): concentrations up to 10 μM
# [3] = target: T1, human CB2 receptor; type: binding; conditions: for selectivity for CB2 versus CB1 (in words): from radioligand binding at CB2 and CB1
# [4] = EC50 GTPγS binding, 0.1 nM [35S]GTPγS
# [5] = read-out: log (Ki, Molar) CB1 (converted), [3H]CP 55,940 tracer at 1.5 nM
# [6] = Ki (μM) CB2, [3H]CP 55,940 tracer at 1.5 nM
# [7] = log (EC50, Molar) GTPγS binding CB2, 0.1 nM [35S]GTPγS
# human CB1 receptor, sequence (P21554 whole entry): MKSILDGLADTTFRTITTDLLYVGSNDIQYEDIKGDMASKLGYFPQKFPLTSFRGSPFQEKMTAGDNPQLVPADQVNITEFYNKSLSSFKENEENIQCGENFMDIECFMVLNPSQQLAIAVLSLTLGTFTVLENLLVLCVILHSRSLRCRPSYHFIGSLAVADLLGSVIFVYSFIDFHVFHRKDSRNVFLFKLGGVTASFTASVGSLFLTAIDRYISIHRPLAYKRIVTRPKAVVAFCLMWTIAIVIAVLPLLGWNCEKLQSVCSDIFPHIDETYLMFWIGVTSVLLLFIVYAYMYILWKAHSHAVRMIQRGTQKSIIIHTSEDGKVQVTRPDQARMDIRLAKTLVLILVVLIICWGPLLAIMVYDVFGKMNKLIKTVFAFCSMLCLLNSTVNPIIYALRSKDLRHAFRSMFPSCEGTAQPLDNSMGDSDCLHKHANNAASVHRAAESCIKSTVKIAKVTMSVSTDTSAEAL
# T1 sequence (P34972 whole entry): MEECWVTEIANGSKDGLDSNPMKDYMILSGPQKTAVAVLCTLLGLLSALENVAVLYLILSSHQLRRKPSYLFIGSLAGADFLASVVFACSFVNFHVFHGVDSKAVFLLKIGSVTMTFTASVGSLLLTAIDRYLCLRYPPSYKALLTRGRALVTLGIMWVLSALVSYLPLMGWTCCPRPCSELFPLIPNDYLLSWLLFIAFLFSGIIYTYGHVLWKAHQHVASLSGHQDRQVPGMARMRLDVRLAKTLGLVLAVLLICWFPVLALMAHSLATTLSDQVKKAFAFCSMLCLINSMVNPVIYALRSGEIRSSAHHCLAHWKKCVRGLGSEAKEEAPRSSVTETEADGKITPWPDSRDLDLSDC
Compound,"EC50 [1, 4] [nM]",Ki [2] [nM],"inhibition of [3H]CP 55,940 binding to CB1 receptors (in words) [2]","Ki [2, 5] [nM]","Ki [3, 6] [µM]",selectivity for CB2 versus CB1 (in words) [3],"EC50 [1, 7] [nM]","Ki ([3]; log (Ki, Molar) CB2, [3H]CP 55,940 tracer at 1.5 nM) [µM]"
"CC(C)c1cc(C2CCCN2C(=O)c2cc(-c3ccc4c(c3)OCO4)on2)no1 (stereo not drawn) [Compound 1, (5-(benzo[d][1,3]dioxol-5-yl)isoxazol-3-yl)(2-(5-isopropylisoxazol-3-yl)pyrrolidin-1-yl)methanone]",500,> 10000,no measurable inhibition,> 10000,2.3,selectively bind CB2 receptors,–,–
"c1ccc(Nc2nc3ccccc3nc2Nc2ccccc2)cc1 [Compound 2, N2,N3-diphenylquinoxaline-2,3-diamine]",–,1800,–,–,1.1,only weakly selective,501,–
"CCc1c(C)sc(NC(=O)C(Sc2ccccc2)c2ccccc2)c1C(=O)OC (stereo not drawn) [Compound 3, methyl 4-ethyl-5-methyl-2-(2-phenyl-2 (phenylthio)acetamido)thiophene-3-carboxylate]",–,1600,–,–,0.8,only weakly selective,39.8,–
"CC1CCN(C(NC(=O)c2ccc(C(C)(C)C)cc2)C(Cl)(Cl)Cl)CC1 (stereo not drawn) [Compound 4, 4-(tert-butyl)-N-(2,2,2-trichloro-1-(4-methylpiperidin-1 yl)ethyl)benzamide]",80,> 10000,no detectable inhibition,> 10000,0.2,selectively bind CB2 receptors,–,0.251
